Sampled rows, rich in hits. Any-hit rate of the full collection: about 3.8%.
NS3 helicase inh – inhibitors of Hepatitis C virus NS3 helicase. AID 1800. NS3 helicase DNA unwinding, Cy5 molecular beacon fluorescence. 290,000 tested, 0.56% active. inhibition, % at 10.9 µM;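 active = inhibition above the mean of all tested compounds plus 3 SD, set per campaign, cut at about 35% in these data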;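 note: 0% = DMSO wells and 100% = thioflavine S control wells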
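Compound dosing – single dose, 10.9 µM nominal final, DMSO 0.8% final · System – NS3 helicase fragment of HCV · Buffer or medium – MOPS pH 6.5, MgCl2, DTT, Tween20, BSA · Signal – Cy5 beacon fluorescence read at start and 1 h · Also added – annealed dual-labelled DNA beacon duplex, ATP-started · Schedule – 1 h at 25 °C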
Hep lipid drop – hepatic lipid droplet formation modulation; AML12 mouse hepatocytes, oleate lipid droplets, BODIPY imaging; inhibition, % at 6.5 µM; 240,000 tested, 0.4% active; AID 1656;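 active = lipid droplet intensity inhibited by at least 50%, with more than 500 cells counted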
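Material: mouse AML12 hepatocyte cell line, fixed after treatment; Timing: compound with oleate, overnight; Technique: high-content imaging of BODIPY-stained droplets and DAPI nuclei; Probe or stimulus: oleate, 100 µM final; Dosing: compound at 6.5 µM only.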
HSF1 inh – HSF1 inhibition | NIH3T3-HGL HSE-luciferase, MG132-induced, luminescence 8 h; active compounds read low | activity change, negative = inhibition, % at 7.5 µM (by protocol) | 300,000 tested, 0.77% active | AID 2098;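 active = more than half of replicate wells show activity change below -50%, luminescence cut by over half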;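 note: luciferase reports HSF-1 transcriptional activity via heat shock element; 0% = median of DMSO wells and -100% = zero luminescence signal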
HSP90 refold inh – HSP90 refolding inhibition in rabbit reticulocyte lysate | inhibition, % at 5.6 µM | 290,000 tested, 0.91% active | luciferase refolding luminescence, 3 h;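 active = inhibition above the screen-wide mean plus 3 SD, computed separately per campaign, cut at about 16% in these data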;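 note: 0% = DMSO wells and 100% = 60 µM geldanamycin wells; inhibitors lower the luminescence because luciferase stays unfolded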
HSF1 activator – increases HSF-1 driven luciferase reporter signal; NIH3T3-HGL HSF-1 luciferase reporter, MG132, 8 h; 100% = twice DMSO control signal; activation, % at 9 µM; 300,000 tested, 1.7% active; AID 504408;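 active = mean replicate activation of at least 50% with a set share of replicates each reaching 50%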;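 note: 0% = median of the neutral control wells and 100% = twice that signal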
Lipid drop inh – confirmation of inhibitors of hepatic lipid droplet formation; shares compounds with Hep lipid drop; AML12 mouse hepatocytes, BODIPY lipid droplet imaging; droplets induced with 100 µM oleic acid; inhibition, % at 5.2 µM; 870 tested, 65% active; AID 463183;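 active = inhibition of lipid droplet metric at least 50%, with more than 300 cells in each of four replicates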;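 note: plate controls were DMSO with oleic acid for no effect and 5 µM Triacsin-C for full effect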
AML12 tox img – AML12 hepatocyte cytotoxicity (counter-screen); shares compounds with Hep lipid drop; z-score at 5 µM; AID 463200; 870 tested, 3% active; AML12 mouse hepatocytes, DAPI nuclear morphology cytotoxicity imaging; active compounds read high; cells fed 100 µM oleate overnight; in the data active = z-score above about 6.3;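 note: compound exposure lasted overnight at 37 °C before fixation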
AML12 tox ATP – AML12 hepatocyte cytotoxicity, confirmed; cytotoxicity, % at 50 µM; shares compounds with Hep lipid drop; AID 463219; 530 tested, under 10 active; AML12 mouse hepatocyte viability, ATP luminescence; cells loaded with 100 µM oleic acid;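 active = cytotoxicity above 50% in each of four replicates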;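 note: compound exposure lasted overnight at 37 °C before the ATP read; 0% = DMSO-treated cells and 100% = wells with no cells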
Numbers without * were called inactive; ? = inconclusive; nt = no result shown.

SMILES	NS3 helicase inh	Hep lipid drop	HSF1 inh	HSP90 refold inh	HSF1 activator	Lipid drop inh	AML12 tox img	others
CCOC(=O)CNc1c(-c2ccccc2)nc2ccc(Cl)cn12	-0.1	nt	7.1	2.8	23.8	nt	nt
CCC(C)(C)NC(=O)C(c1ccc(C)cc1)N(CC1CCCO1)C(=O)CCC(=O)Nc1ccccn1 (centres undefined)	2.8	60.9*	-1.2	4.0	-0.2	51.2	-0.152
O=C(CNCCC1=CCCCC1)Nc1ccccc1N1CCCCC1	-9.4	103.0*	-2.4	0.1	9.4	-20.6	-0.933
CCN(CC)c1ccc(/C=C2\CCC(/C=C(\C#N)C(=O)Nc3ccccc3F)=C2N2CCOCC2)cc1	5.2	100.7*	1.2	-0.2	9.3	95.9*	0.00304	AML12 tox ATP=-9.6
N#CCc1ccc(Oc2ncccn2)cc1	4.4	nt	-1.3	-2.6	-17.6	nt	nt
O=C(CSc1ccc(-c2ccco2)nn1)Nc1ccccc1F	24.5	6.6	3.7	-1.6	5.8	nt	nt
CC(=O)c1ccc(OCc2cc([N+](=O)[O-])cc3c2OCOC3)cc1	4.6	-8.9	6.5	0.5	14.1	nt	nt
CN1C(=O)S/C(=C\c2ccccc2OCc2ccc(C(=O)O)cc2)C1=O	11.0	5.5	4.3	2.7	3.2	nt	nt
COCc1cc(C)nc(SCC(=O)Nc2nc(C)cs2)c1C#N	-0.6	-7.3	-6.1	4.5	-8.4	nt	nt
COc1ccc2c(c1)O[C@@H](c1cccc(C(F)(F)F)c1)[C@H](OC(=O)NCCc1ccc(OC)c(OC)c1)C2=O	-11.6	64.3*	4.5	-2.0	15.4	75.3*	-0.348
CCOc1ccc(NC(=O)CN(C)C(=O)c2ccc(C)c(S(=O)(=O)N3CCCCC3)c2)cc1OCC	-4.0	63.1*	-13.6	-5.8	-25.1	62.6*	0.132	AML12 tox ATP=14.4
CCn1cc(CCCC(=O)NCc2ccccc2OC)c2ccccc21	1.2	87.8*	-3.3	1.4	-1.1	100.4*	-0.561	AML12 tox ATP=14.8
CC(=O)c1sc(NC(C)c2ccccc2)nc1C (centres undefined)	-3.2	3.9	-1.8	-2.3	-9.0	nt	nt
COc1ccc(NC(=O)[C@H](C)NC(=O)[C@@H]2Cc3ccccc3CN2C(=O)OC(C)(C)C)cc1	-2.9	54.8*	1.1	-3.8	-4.9	91.3*	-1.1	AML12 tox ATP=9.0
c1ccc(Cn2cc(CNc3ccccc3)nn2)cc1	nt	22.9	9.9	nt	22.9	nt	nt
CCCNC(=O)N1CCN(S(C)(=O)=O)CC1	-2.2	8.3	-0.8	-1.6	-1.2	nt	nt
COc1cccc(N=Nc2c(C)[nH]n(-c3ccccc3)c2=O)c1	-6.4	51.2*	15.2	0.4	7.5	102.6*	-0.702	AML12 tox ATP=12.5
OC(COc1ccc(CN2CCCCO2)cc1)CN1CCCCC1 (centres undefined)	7.4	-11.7	-6.5	2.8	-3.1	nt	nt
CCS(=O)(=O)N1CCN(c2ccc([N+](=O)[O-])c(NCc3cccnc3)c2)CC1	-5.7	59.4*	4.2	-3.8	18.6	-18.4	0.181
Cn1c(=O)c2sccc2n2c(CCCC(=O)N3CCCCC3)nnc12	6.6	10.6	9.8	2.8	47.8	nt	nt
CCOc1ccc(CCNC(=O)c2cccs2)cc1OCC	-1.6	75.6*	-5.1	-3.2	-0.4	99.5*	-0.446	AML12 tox ATP=8.3
Cc1ccc(O)c(-c2cc(-c3cccc(F)c3)n[nH]2)c1	2.5	3.6	57.1	2.5	?	nt	nt
O=C(CCC(=O)c1ccc(F)cc1)Nc1cccc(S(=O)(=O)Nc2cccc(Cl)c2)c1	-7.2	50.7*	-3.2	5.4	-11.0	-38.6	0.0233
Cc1cccc(NC2=C(NCCO)C(=O)c3ccccc3C2=O)c1	-4.7	88.7*	26.6	2.5	49.7	96.8*	0.311	AML12 tox ATP=21.6
CSc1c(CC(=O)Nc2ccccc2C(F)(F)F)n(Cc2ccccc2)c2ccccc12	-1.2	68.7*	4.4	5.6	18.5	104.5*	0.466
SMILES	NS3 helicase inh	Hep lipid drop	HSF1 inh	HSP90 refold inh	HSF1 activator	Lipid drop inh	AML12 tox img	others
CC(CC(=O)N1CCN(c2ccccc2)CC1)S(=O)(=O)c1ccc2c(c1)NC(=O)CO2 (centres undefined)	18.9	-26.3	-2.3	2.0	2.5	nt	nt
O=C(NCCc1nc2ccccc2[nH]1)c1ccc(Br)o1	5.5	51.2*	0.1	-3.6	33.1	62.5*	-0.118	AML12 tox ATP=5.8
Cc1cc(Cn2nnnc2-c2ccncc2)cc(C)c1O	-2.5	7.6	-4.8	1.3	-2.3	nt	nt
COc1ccc(OC)c(NC(=O)CCCNC(=O)c2ccc(Cl)cc2)c1	-5.9	58.4*	-1.0	-2.1	6.0	73.0*	-0.556	AML12 tox ATP=15.2
CCC(NC(=O)c1cc(COc2cncc(Cl)c2)on1)c1ccncc1 (centres undefined)	7.5	65.1*	-12.0	-4.1	0.3	11.5	-0.576
CCN(C(=O)c1ccc2c(c1)OCO2)C1CCS(=O)(=O)C1 (centres undefined)	nt	nt	-2.0	nt	4.7	nt	nt
Cc1ccc(S(=O)c2snnc2C)cc1 (centres undefined)	0.2	nt	-3.4	3.8	-15.9	nt	nt
CCCCCC(/C=N/Nc1ccc(S(=O)(=O)N2CCOCC2)cc1[N+](=O)[O-])=C\c1ccccc1	3.3	61.3*	-3.0	3.0	-11.8	34.8	-0.65
O=C(Nc1ccccc1)OCCN1CCN(Cc2ccccc2)CCC1=O	7.3	-4.1	2.1	2.2	0.3	nt	nt
CCOc1ccc(CN(C)C(=O)CNC(=O)c2ccc3ccccc3c2)cc1OC	35.0	88.0*	21.2	5.0	84.2*	106.7*	-0.235	AML12 tox ATP=20.6
CCCNC(=O)CN1C(=O)NC(c2ccccc2)(c2ccccc2)C1=O	-3.4	-18.2	-10.3	0.1	-11.0	nt	nt
CCC(NC(=O)C1C2C=CC(C2)C1C(=O)O)c1ccc(C)cc1 (centres undefined)	14.0	13.4	2.7	-1.1	24.4	nt	nt
Cc1ccc2nc(=O)c(NNc3ccccc3)cnc2c1	6.0	51.7*	13.0	-2.2	22.1	58.6	3.79	AML12 tox ATP=46.1
O=c1nc(/C=C/c2ccc(O)c(O)c2)oc2ccccc12	1.7	-15.3	18.8	0.6	27.8	nt	nt
COc1ccc2c(c1)c(CC(=O)Nc1ccccc1OC)c(C)n2C(=O)c1ccc(Cl)cc1	8.8	67.2*	8.2	1.6	8.7	-74.9	7.89
O=C(N/N=C/c1cn(-c2ccccc2)nc1-c1cc2ccccc2o1)c1ccccc1Br	-6.3	102.4*	40.2	-8.3	75.7*	105.3*	1.14	AML12 tox ATP=14.8
C=CCC(=O)N1CCC(n2nccc2NC(=O)CCOc2ccccc2)CC1	1.4	61.2*	-4.4	3.1	12.2	19.1	-0.456
O=C(c1ccccc1Cl)N(Cc1ccc(Br)cc1)N1C(=O)CCC1=O	-0.9	-29.3	-11.0	9.5	8.1	nt	nt
C=CCN(C(=O)c1csnn1)C(C(=O)NCc1ccccc1)c1ccccc1F (centres undefined)	5.7	50.9*	-0.1	-1.5	-10.2	55.5	0.492	AML12 tox ATP=1.5
CCOC(=O)CNC(=O)Cc1ccc(OC)cc1	19.4	13.9	-3.6	9.7	-2.4	nt	nt

High-throughput results: PubChem, several laboratories
